Usually IC50 stands for the point on the concentration scale where inhibition reaches its midpoint.

This passage reports IC50, Activity and INCC50 results from ChEMBL document CHEMBL1144836, “Constituents of the sea cucumber Cucumaria okhotensis. Structures of okhotosides B1-B3 and cytotoxic activities of some glycosides from this species” (J Nat Prod, 2008).

The test system of one experiment is HeLa. As to the kind of experiment: Cytotoxicity against human HeLa cells. Type of experiment: functional, cell-based. A digest of the protocol:
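HeLa cells seeded at 6000 cells/well and cultured 12 h in RPMI with 10% FBS. Medium then replaced with 5% FBS-RPMI containing test concentrations, 22 h incubation. MTS added and reduction read 2 h later by absorbance at 492 nm, with 690 nm as background.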

The next experiment concerns THP-1. As to the kind of experiment: Cytotoxicity against human THP1 cells. Type of experiment: functional, cell-based.
A short description of experiment [1]: Cytotoxicity against mouse JB6Cl41 cells. Type of experiment: functional, cell-based. The following applies: JB6 Cl41.
Experiment [2] is described as follows: Decrease in UVB induced AP1 dependent transcription in mouse JB6 Cl41 cells at 0.7 ug/ml by luciferase assay. Type of experiment: functional. More on the design: scale not given: the % may be the effect or the level left. A digest of the protocol:
(§1)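 JB6-LucAP-1 reporter cells activated with EGF (10 ng/mL), TPA (20 ng/mL) or UVB (4 kJ/m2), plated at 6 × 10^3/well in 5% FBS/MEM and kept 24 h. Compound added in 0.1% FBS-MEM for 24 h. Cells lysed 1 h at room temperature, then luciferase luminescence read. Two independent experiments, five samples per concentration.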

Experiment [3] in a line: Decrease in TPA induced AP1 dependent transcription in mouse JB6 Cl41 cells at 1.1 ug/ml by luciferase assay. Further details: scale not given: the % may be the effect or the level left. It counts as functional. An outline of the steps: as §1
Experiment [4] can be described thus: Decrease in EGF induced AP1 dependent transcription in mouse […] cells at 1.1 ug/ml by luciferase assay. It counts as functional. More on the design: scale not given: the % may be the effect or the level left. A digest of the protocol: as §1
Experiment [5] in a line: Decrease in EGF induced NFKappaB dependent transcription in mouse JB6 Cl41 cells at 0.7 ug/ml by luciferase assay. Type of experiment: functional. More on the design: scale not given: the % may be the effect or the level left. An outline of the steps:
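JB6-LucNF-κB reporter cells activated with EGF (10 ng/mL), plated at 6 × 10^3/well in 5% FBS/MEM and kept 24 h. Compound added in 0.1% FBS-MEM for 24 h. Cells lysed 1 h at room temperature, then luciferase luminescence read. Two independent experiments, five samples per concentration.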

Experiment [6] is described as follows: Inhibition EGF induced mouse JB6 P+Cl41 cells colony formation in soft agar. Type of experiment: functional. An outline of the steps:
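JB6 P+ Cl41 cells (8 × 10^3/mL) activated with EGF (10 ng/mL), in 0.33% BME agar with 10% FBS over a 0.5% BME agar layer, compound in both layers. Kept 1 week at 37 °C, 5% CO2. Colonies scored by microscopy and INCC50 derived. Two independent experiments in triplicate.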

Experiment [7] in a line: Increase in p53 dependent transcription in mouse JB6 Cl41 cells at 1.8 ug/ml by luciferase assay. It counts as functional. A digest of the protocol: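 JB6-Lucp53 reporter cells, not activated, plated at 6 × 10^3/well in 5% FBS/MEM and kept 24 h. Compound added in 0.1% FBS-MEM for 24 h. Cells lysed 1 h at room temperature, then luciferase luminescence read. Two independent experiments, five samples per concentration.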

The structures appear in SMILES notation.

Turning to `CO[C@@H]1[C@@H](O)[C@H](O[C@@H]2[C@@H](O)[C@H](O[C@H]3[C@H](O)[C@@H](O[C@@H]4OC[C@@H](O)[C@H](O)[C@H]4O)[C@H](O[C@H]4[C@H](OC5CC[C@]6(C)[C@H]7CCC89C(=O)O[C@@](C)(CCCC(C)C)C8[C@@H](OC(C)=O)C[C@@]9(C)C7=CC[C@H]6C5(C)C)OC[C@@H](OS(=O)(=O)[O-])[C@@H]4O)O[C@@H]3C)OC[C@H]2O)O[C@H](CO)[C@H]1O.[Na+]` (stereo partly specified) [FRONDOSIDE A], the figures for the IC50 (in the experiment with HeLa; in the experiment on THP-1; in experiment [1]) were 2.1 µg/mL, 4.5 µg/mL and 5.9 µg/mL, respectively. In addition, the Activity turned out to be 41% in experiment [2]; 20% in experiment [3]; 51% in experiment [4]; 37% in experiment [5]; 39% in experiment [7]. The INCC50 in experiment [6] was determined as 0.8 µg/mL.
On to `C=C(C)CCC[C@]1(C)OC(=O)C23CC[C@H]4C(=CC[C@H]5C(C)(C)C(O[C@@H]6OC[C@@H](OS(=O)(=O)[O-])[C@H](O)[C@H]6O[C@@H]6O[C@H](CO)[C@@H](O[C@@H]7O[C@H](CO)[C@@H](O)[C@H](O[C@@H]8O[C@H](CO)[C@@H](O)[C@H](OC)[C@H]8O)[C@H]7O)[C@H](O)[C@H]6O[C@@H]6OC[C@@H](O)[C@H](O)[C@H]6O)CC[C@]45C)[C@]2(C)C[C@H](OC(C)=O)C31.[Na+]` (stereo partly specified) [OKHOTOSIDE B1], for which, in the experiment on HeLa, the IC50 amounted to 34 µg/mL.
Still for that read-out and setting: then `C=C(C)CCC[C@]1(C)OC(=O)C23CC[C@H]4C(=CC[C@H]5C(C)(C)C(O[C@@H]6OC[C@@H](OS(=O)(=O)[O-])[C@H](O)[C@H]6O[C@@H]6O[C@H](CO)[C@@H](O[C@@H]7O[C@H](COS(=O)(=O)[O-])[C@@H](O)[C@H](O[C@@H]8O[C@H](CO)[C@@H](O)[C@H](OC)[C@H]8O)[C@H]7O)[C@H](O)[C@H]6O[C@@H]6OC[C@@H](O)[C@H](O)[C@H]6O)CC[C@]45C)[C@]2(C)C[C@H](OC(C)=O)C31.[Na+].[Na+]` (stereo partly specified) [OKHOTOSIDE B2], with 13 µg/mL.
